GSK3B inh = human GSK3beta kinase inhibitors, primary screen, biochemical, cell-free homogeneous, HTS; hit rate 0.038% among 300,000; Glycogen synthase kinase-3 beta (Homo sapiens), P49841; GST-GSK3beta kinase, ADP-Glo luminescence, 60 min; active compounds read low; activity score (negative = inhibition), % at 10 µM;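 active = more than half of replicate wells score below -50%, meaning over 50% inhibition versus plate controls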;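 also: 0% = median DMSO wells and -100% = median GW8510 positive control wells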
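test system = GST-tagged human GSK3beta kinase, cell-free | reagent = 25 µM ATP with peptide substrate | dosing = one dose of 10 µM per compound | schedule = 60 min reaction, RT | detection = luminescent ADP-Glo measurement of ADP formed | control set = DMSO neutral wells and GW8510 at 20 µM as positive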
MEKK2mut PB1 HTS = MEK5 binding signal on mutant MEKK2 PB1, primary screen, biochemical, multiplex bead flow cytometry, Alexa488-MEK5; hit rate 0.35% among 290,000; percent response, % at 10 µM; Alexa488-MEK5 binding to MEKK2 mutant; AID 1530, 2009; in the data active = percent response above about 24%, passing the limit was not always enough
MEKK3 PB1 HTS = modulators of MEKK3-MEK5 PB1 binding, primary screen, biochemical, wildtype MEKK3, multiplex bead flow cytometry, Alexa488-MEK5 | binding response (% of control), % at 10 µM | AID 1529, 2009 | bead-based flow cytometry, Alexa488-MEK5 binding to MEKK3; actives lie on both sides; 0 = blocked by unlabeled MEK5, 100 = vehicle | hit rate 1.4% among 290,000;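 active = binding response more than 3 SD above or below the average of its plate-row segment, actives on both sides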;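 also: Alexa488 bead fluorescence after subtracting the streptavidin-only scavenger bead signal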
STK33 inh = inhibitors of purified STK33 kinase, primary screen, biochemical, ADP-Glo luminescence, homogeneous, cell-free | MBP phosphorylation | inhibition, % at 10 µM | hit rate 0.073% among 320,000;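 active = inhibition at or above 25%, using the most active replicate where run in duplicate; inactive = inhibition below 25%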
MEKK2 WT-MEK5 = modulators of MEK5 binding to wildtype MEKK2, primary screen, biochemical, multiplex bead flow cytometry, Alexa488-MEK5 | Alexa488-MEK5 binding to MEKK2 WT; actives lie on both sides | AID 1531, 2009 | Mitogen-activated protein kinase kinase kinase 2 (Homo sapiens), Q9Y2U5 | binding response (% of control), % at 10 µM | hit rate 1.1% among 290,000; in the data active = binding response below about 67% or above about 130%
GSK3A inh = blockers of GSK3A enzyme activity – biochemical, luminescence, cell-free homogeneous, HTS, primary screen; Glycogen synthase kinase-3 alpha (Homo sapiens), P49840; GSK-3 alpha kinase, ADP-Glo luminescence, 60 min; inhibition, % at 10 µM; hit rate 0.1% among 320,000; AID 2650, 2010;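 active = more than half of replicates show inhibition above 20%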;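 also: GST-tagged GSK-3 alpha with peptide substrate and 25 µM ATP; 0% = DMSO neutral wells and 100% = GW8510 positive control wells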
Target sequence (P49840 whole entry, looked up): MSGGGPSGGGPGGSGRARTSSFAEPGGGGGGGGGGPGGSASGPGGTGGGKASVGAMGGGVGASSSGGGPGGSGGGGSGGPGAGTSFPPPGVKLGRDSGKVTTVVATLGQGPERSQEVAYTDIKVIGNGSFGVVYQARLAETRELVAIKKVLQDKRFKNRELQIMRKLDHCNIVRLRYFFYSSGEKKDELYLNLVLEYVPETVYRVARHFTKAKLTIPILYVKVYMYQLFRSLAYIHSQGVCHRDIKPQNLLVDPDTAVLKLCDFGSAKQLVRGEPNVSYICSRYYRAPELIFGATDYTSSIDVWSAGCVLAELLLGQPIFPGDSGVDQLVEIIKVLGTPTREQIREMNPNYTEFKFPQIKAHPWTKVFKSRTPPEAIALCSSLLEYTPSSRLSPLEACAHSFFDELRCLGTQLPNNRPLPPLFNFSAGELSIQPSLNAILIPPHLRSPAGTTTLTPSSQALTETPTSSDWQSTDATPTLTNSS
MEKK2wt confirm = modulators of MEK5 binding to wildtype MEKK2, confirmation, biochemical, single concentration, multiplex bead flow cytometry; shares compounds with MEKK3 PB1 HTS; Alexa488-MEK5 binding to MEKK2 WT; actives lie on both sides; binding response (% of control), % at 10 µM; hit rate 2.4% among 5,900; AID 1892, 2009; in the data active = binding response below about 16% or above about 210%; inactive = in between
MEKK2mut confirm = mutant MEKK2 PB1-MEK5 binding signal retest – biochemical, single concentration, multiplex bead flow cytometry, confirmation. hit rate 2% among 5,900. percent response, % at 10 µM. Alexa488-MEK5 binding to MEKK2 mutant. shares compounds with MEKK3 PB1 HTS; in the data active = percent response mostly above about 71%, no sharp cut-off; inactive = mostly below about 38%;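 also: higher means compound restores mutant binding toward wildtype level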
MEKK3-MEK5 inh = MEKK3 wild-type PB1 binding to MEK5, inhibitors, confirmation, biochemical, bead multiplex flow cytometry, single concentration, wildtype | shares compounds with MEKK3 PB1 HTS | Alexa488-MEK5 binding to MEKK3; active compounds read low | binding response (% of control), % at 10 µM | hit rate 1.8% among 5,900 | AID 1894, 2009;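 active = binding response below 72% of control, or above a set upper limit, though filed actives all read lower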;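 also: 100% = DMSO only wells and 0% = binding blocked by excess unlabeled MEK5; lower values mean stronger disruption of MEK5 binding to MEKK3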
Numbers without * were called inactive; / = no result given; + = active, no number; [ ] = dose if it differs, or a comment. Only some compounds are listed: those with a hit (about 2.1% of all), similar ones and a draw of the others.

SMILES	GSK3B inh	MEKK2mut PB1 HTS	MEKK3 PB1 HTS	STK33 inh	MEKK2 WT-MEK5	GSK3A inh	MEKK2wt confirm	MEKK2mut confirm	MEKK3-MEK5 inh
Cc1cc(NC(=O)CSc2nc(-c3cccs3)cc(C(F)(F)F)n2)no1	6.7	-35.0	89.0	0.1	-7.0*[inhibitor]	-3.2	96.0	0.0	100.0
O=C(CCSCCC(=O)NCCN1CCOCC1)NCCN1CCOCC1	1.6	-4.0	81.0*[inhibitor]	-0.8	89.0	-0.8	97.0	1.0	99.0
O=C(Nc1ccc(F)cc1F)Nc1csc2ccccc12	1.1	1.0	104.0	-1.5	102.0	-2.3	/	/	/
Cc1c(C(N)=O)sc(N)c1C(=O)OC(C)C	-5.2	8.0	122.0*	2.7	118.0	17.3	103.0	0.0	106.0
COc1ccnc(CSC(N)=Nc2cccc(C(F)(F)F)c2)c1	0.1	-2.0	95.0	-2.2	97.0	7.9	/	/	/
CCCCN(C)CCNC(=O)c1ccc(Cn2c(=S)[nH]c3ccc(Br)cc3c2=O)cc1	-0.6	34.0	108.0	-0.6	171.0*	-3.5	191.0	55.0	114.0
Cc1csc(-c2cnn(-c3ccccc3)c2NC(=O)c2cccc(C(F)(F)F)c2)n1	5.4	7.0	131.0*	0.1	119.0	/	109.0	8.0	102.0
CC1(c2ccccc2)CC(C)(C)N2C(=O)/C(=C3\SC(=S)NC3=O)c3cccc1c32 (stereo not given)	1.5	-1.0	147.0*	-1.8	96.0	-3.9	95.0	-3.0	95.0
CC(C)C(=O)NC(=O)COC(=O)/C=C/c1cccs1	-0.5	3.0	101.0	1.7	105.0	-2.1	/	/	/
N#Cc1ccc(/C=N/N=C(N)N)cc1	1.5	5.0	100.0	-0.4	105.0	-1.8	/	/	/
COc1ccccc1C1c2ccc3ccccc3c2Oc2ncn(CCN(C)C)c(=N)c21 (stereo not given)	-3.3	32.0*	115.0	1.2	153.0*	3.1	150.0	29.0	107.0
O=[N+]([O-])c1ccccc1-c1ccc(/C=N/n2cnnc2)o1	3.2	6.0	104.0	1.8	109.0	-1.0	/	/	/
O=C(O)c1cc(S(=O)(=O)N2CCCCC2)ccc1N1CCOCC1	/	/	/	0.9	/	-1.1	/	/	/
O=C1c2ccccc2S(=O)(=O)c2cc(N3CCN(c4ccccc4)CC3)ccc21	15.7	-1.0	101.0	0.4	98.0	-0.4	/	/	/
C#CCOCCOCCOCCNc1nc(N2CCN(C(=O)[C@H](Cc3ccc(O)cc3)n3cc([C@@H](N)CC(C)C)nn3)CC2)nc(N2CCN(C(=O)[C@H](Cc3cc4ccccc4[nH]3)n3cc([C@@H](N)CC(C)C)nn3)CC2)n1	3.0	99.0*	114.0	0.3	230.0*	0.1	245.0*	93.0*	112.0
CCN1CCN(c2cc(C)c3cc(NC(=O)CCC(=O)Nc4ccc(OC)c(OC)c4)ccc3n2)CC1	3.1	7.0	104.0	-0.8	110.0	0.0	/	/	/
CCNc1oc(-c2cccc3ccccc23)nc1C#N	2.8	0.0	98.0	-0.2	102.0	/	/	/	/
COc1cc(C(=O)OCC(=O)N2c3ccccc3NC(=O)C2(C)C)ccc1OCC(C)C	-3.0	/	/	-1.7	/	-1.8	/	/	/
CCN(CC)CCN(C(=O)c1ccc(C(=O)c2ccccc2)cc1)c1nc2ccc(OC)cc2s1	-1.0	37.0*	113.0	-0.3	172.0*	-4.3	163.0	31.0	105.0
O=c1c(N2CCOCC2)c(N2CCOCC2)c1=O	-0.3	-33.0	42.0*[inhibitor]	0.5	52.0	-0.7	105.0	2.0	103.0
Brc1ccc(-n2c(SCc3nc4ccccc4[nH]3)nnc2-c2ccncc2)cc1	2.1	0.0	150.0*	-2.7	108.0	-0.2	102.0	2.0	100.0
CCN(CC)CCn1c(SCC(=O)NCc2ccco2)nc2c(sc3ccccc32)c1=O	1.0	5.0	104.0	0.2	112.0	0.3	/	/	/
Cn1c(N2CCOCC2)nc(-c2ccccc2)c1-c1ccccc1	0.4	/	/	0.0	/	-0.4	/	/	/
COc1ccc(C(=O)N/C(=C\c2cc(OC)c(OC)cc2[N+](=O)[O-])C(=O)NCC(=O)O)cc1	-0.2	-2.0	104.0	-0.1	98.0	-1.9	/	/	/
CCC(=O)Nc1nnc(SCc2ccc(F)cc2)s1	3.2	2.0	2.0*[inhibitor]	0.2	3.0*[inhibitor]	1.9	102.0	2.0	110.0
SMILES	GSK3B inh	MEKK2mut PB1 HTS	MEKK3 PB1 HTS	STK33 inh	MEKK2 WT-MEK5	GSK3A inh	MEKK2wt confirm	MEKK2mut confirm	MEKK3-MEK5 inh
Clc1ncc(CSc2ccccc2)s1	-0.3	-9.0	70.0	-0.4	74.0	3.5	/	/	/
Cc1cc(NC(=O)CCC(=O)N(c2ccccc2)C(C(=O)NC2CCCC2)c2ccccc2)no1 (stereo not given)	-2.5	27.0*	113.0	-0.5	101.0	-0.1	100.0	1.0	104.0
CN(/N=C/c1ccncc1)c1cnc2ccccc2n1	-1.1	-2.0	74.0*[inhibitor]	14.1	88.0	-3.1	104.0	3.0	104.0
CCN(CC)S(=O)(=O)c1ccc(-c2cc(C(=O)OC)sc2C(F)(F)F)cc1	3.7	23.0	130.0*	-0.2	126.0	-0.5	106.0	2.0	100.0
Cc1cc(=O)nc2c3ccccc3n(C(C)C(=O)NCCC(C)C)n12 (stereo not given)	-2.5	5.0	99.0	0.4	103.0	1.1	/	/	/
Cc1ccc(/C=N/NC(=O)Cn2nnc(N)n2)cc1	-1.5	-10.0	92.0	-0.8	94.0	-1.3	/	/	/
Cc1cccc(NC(=O)CSc2nc3nc4c(cc3c(=O)n2-c2ccccc2)CCCC4)c1	1.0	0.0	132.0*	-3.5	104.0	-2.5	90.0	-3.0	99.0
CCc1cc2ccc(C)cc2nc1SCC(=O)Nc1cc(C)on1	1.4	-10.0	90.0	-1.5	91.0	-0.5	/	/	/
CC(NC(=O)CNC(=O)c1sc2ccccc2c1Cl)c1ccc(S(N)(=O)=O)cc1 (stereo not given)	-4.2	/	/	2.2	/	-0.5	/	/	/
COc1ccc(Nc2nc(C)c3ccccc3n2)cc1	-3.4	16.0	117.0	1.8	140.0*	-0.8	105.0	-1.0	103.0
CC(C)C(=O)c1ccc(O)c(O)c1	-1.4	-33.0	70.0*[inhibitor]	-2.0	68.0	0.5	106.0	12.0	104.0
CN(C)CCNC(=O)c1cc2c(s1)-c1ccccc1OC2	-0.5	24.0*	112.0	0.8	132.0	2.4	108.0	2.0	99.0

Screening results (PubChem)
